# Laboratory results reported in ChEMBL document CHEMBL2169836 (J Med Chem, 2012).
# The source made the active and inactive calls. The calls are words filed in the database; no cut-off is given here.
# How the values were obtained:
# [1] = Oral bioavailability in jugular and femoral vein precannulated Sprague-Dawley rat plasma at 5 mg/kg by LC/MS/MS analysis; type: ADME, organism-based
# [2] = system: Rattus norvegicus; test: Clearance in jugular and femoral vein precannulated Sprague-Dawley rat at 1 mg/kg, iv by LC/MS/MS analysis relative to hepatic blood flow; type: ADME, organism-based, Liver; design: dose 1 mg/kg, route intravenous; details: in vivo
# [3] = Mean resident time in jugular and femoral vein precannulated Sprague-Dawley rat at 1 mg/kg, iv by LC/MS/MS analysis; type: ADME, organism-based; design: dose 1 mg/kg, route intravenous; details: in vivo
# [4] = Volume of distribution at steady state in jugular and femoral vein precannulated Sprague-Dawley rat at 1 mg/kg, iv by LC/MS/MS analysis; type: ADME, organism-based; design: dose 1 mg/kg, route intravenous; details: in vivo, read-out: Vdss
# [5] = biological target: T1, Sodium/hydrogen exchanger 1 (Homo sapiens, UniProt P19634); test: Inhibition of NHE1 in human HT-29 cells assessed as intracellular pH change after 30 mins; type: cell-based
# [6] = system: Caco-2; test: Efflux ratio of permeability from […] side in human Caco2 cells at 10 uM up to 150 mins; type: ADME, cell-based; details: caco-2, 2.5 h
# [7] = biological target: T1, Sodium/hydrogen exchanger 1; test: Inhibition of NHE1 in human HT-29 cells assessed as intracellular pH change after 30 mins in presence of plasma protein; type: cell-based
# [8] = biological target: Cytochrome P450 2C19 (Homo sapiens, UniProt P33261); test: Inhibition of CYP2C19 in human liver microsomes using 7-ethoxy-3-cyanocoumarin as substrate after 45 mins by LC/MS/MS analysis; type: ADME, Microsome
# [9] = biological target: T2, Cytochrome P450 3A4 (Homo sapiens, UniProt P08684); test: Inhibition of CYP3A4 in human liver microsomes using 7-benzyloxy-4-(trifluoromethyl)-coumarin as substrate after 30 mins by LC/MS/MS analysis; type: ADME, Microsome
# [10] = system: Salmonella typhimurium; test: Genotoxicity in Salmonella typhimurium TA100 up to 5000 ug/plate by Ames test in the presence of S9 fraction; type: toxicity, organism-based; details: salmonella enterica subsp. enterica serovar typhimurium
# [11] = biological target: Voltage-gated inwardly rectifying potassium channel KCNH2 (Homo sapiens, UniProt Q12809); test: Inhibition of human ERG expressed in HEK 293 cells by PatchXpress assay; type: cell-based, HEK293
# [12] = biological target: T2, Cytochrome P450 3A4; test: Activation of CYP3A4 expressed in DPX cells co-transfected with human PXR at 0.1 to 10 uM; type: ADME, cell-based
# [13] = system: Salmonella typhimurium; test: Genotoxicity in Salmonella typhimurium TA98 up to 5000 ug/plate by Ames test in the absence of S9 fraction; type: toxicity, organism-based; details: salmonella enterica subsp. enterica serovar typhimurium
# [14] = biological target: T3, Sodium/hydrogen exchanger 3 (Homo sapiens) (UniProt P48764); test: Inhibition of NHE3 transfected in Chinese hamster PS120 assessed as intracellular pH change up to 16 uM; type: cell-based
# T3 sequence (whole entry): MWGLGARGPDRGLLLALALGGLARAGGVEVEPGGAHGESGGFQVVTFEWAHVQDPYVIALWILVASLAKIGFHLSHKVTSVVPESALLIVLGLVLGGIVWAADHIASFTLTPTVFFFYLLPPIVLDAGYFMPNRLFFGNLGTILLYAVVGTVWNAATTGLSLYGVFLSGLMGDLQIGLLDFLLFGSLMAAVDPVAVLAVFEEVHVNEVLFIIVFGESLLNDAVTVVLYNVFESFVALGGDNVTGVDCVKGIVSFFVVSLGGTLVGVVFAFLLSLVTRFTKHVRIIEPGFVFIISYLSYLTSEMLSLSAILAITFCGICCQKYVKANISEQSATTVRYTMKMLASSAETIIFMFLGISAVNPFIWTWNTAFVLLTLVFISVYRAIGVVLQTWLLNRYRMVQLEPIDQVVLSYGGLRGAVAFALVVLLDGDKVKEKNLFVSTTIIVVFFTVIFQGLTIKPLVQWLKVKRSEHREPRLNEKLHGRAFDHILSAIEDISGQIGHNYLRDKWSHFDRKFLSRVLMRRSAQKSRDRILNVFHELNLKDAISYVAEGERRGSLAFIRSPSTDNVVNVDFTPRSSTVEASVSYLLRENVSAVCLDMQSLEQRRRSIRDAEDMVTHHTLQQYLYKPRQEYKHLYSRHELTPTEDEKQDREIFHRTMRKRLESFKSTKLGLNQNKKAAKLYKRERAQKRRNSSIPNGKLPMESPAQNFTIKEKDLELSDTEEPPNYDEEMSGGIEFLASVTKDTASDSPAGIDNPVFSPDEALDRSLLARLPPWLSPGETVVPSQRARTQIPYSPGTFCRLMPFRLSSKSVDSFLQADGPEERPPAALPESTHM
# [15] = Permeability of the compound by PAMPA; type: ADME; details: read-out: permeability
# Outline: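 Donor buffers were set to pH 5.0, 6.2 and 7.4 with NaOH, and ASB7.4 buffer was used as acceptor. Filters (0.45 pore, 125 μm thick) were lipid-coated. A 10 mM DMSO stock was diluted to 41.7 μM in donor buffer. The sandwich was incubated 4 h without stirring. Reference, donor and acceptor concentrations were read in duplicate by UV plate reader, and ratings were assigned from permeation velocity.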
# [16] = system: Heart; test: Inhibition of ischemia reperfusion injury-induced decrease in left ventricular developed pressure in Langendorff isolated perfused Sprague-Dawley rat heart at 100 nM after 30 mins; type: functional; design: scale not given: the % may be the effect or the level left
# Outline: (§1)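 In the isolated perfused rat heart ischemia-reperfusion model, compound was present in the perfusate. Recovery of left ventricular developed pressure was expressed as % of baseline pressure, 30 min postreperfusion, against vehicle control. Left ventricular end diastolic pressure was also monitored.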
# [17] = system: Escherichia coli; test: Genotoxicity in Escherichia coli WP2 expressing uvrA up to 5000 ug/plate by Ames test in presence of S9 fraction; type: toxicity, organism-based
# [18] = system: Canis familiaris; test: Clearance in overnight fasted Beagle dog at 1 mg/kg, iv relative to hepatic blood flow; type: ADME, organism-based, Canis lupus familiaris, Liver; design: dose 1 mg/kg, route intravenous; details: in vivo
# [19] = biological target: Cytochrome P450 2D6 (Homo sapiens, UniProt P10635); test: Inhibition of CYP2D6 in human liver microsomes using 3-[2-(N,N-diethyl-N-methylamino)ethyl]-7- methoxy-4-methylcoumarin as substrate after 45 mins by LC/MS/MS analysis; type: ADME, Microsome
# [20] = system: Salmonella typhimurium; test: Genotoxicity in Salmonella typhimurium TA1535 up to 5000 ug/plate by Ames test in the absence of S9 fraction; type: toxicity, organism-based; details: salmonella enterica subsp. enterica serovar typhimurium
# [21] = system: Salmonella typhimurium; test: Genotoxicity in Salmonella typhimurium TA98 up to 5000 ug/plate by Ames test in the presence of S9 fraction; type: toxicity, organism-based; details: salmonella enterica subsp. enterica serovar typhimurium
# [22] = system: HeLa; test: Cytotoxicity against human HeLa cells up to 100 uM after 24 hrs; type: cell-based
# [23] = system: U-937; test: Induction of phopspholipidosis in human U937 cells up to 50 uM after 24 hrs by Nile red flow cytometry assay; type: cell-based; details: u-937, 24 h
# [24] = system: Escherichia coli; test: Genotoxicity in Escherichia coli WP2 expressing uvrA up to 5000 ug/plate by Ames test in absence of S9 fraction; type: toxicity, organism-based
# [25] = system: Salmonella typhimurium; test: Genotoxicity in Salmonella typhimurium TA1537 up to 5000 ug/plate by Ames test in the presence of S9 fraction; type: toxicity, organism-based; details: salmonella enterica subsp. enterica serovar typhimurium
# [26] = system: Heart; test: Inhibition of ischemia reperfusion injury-induced decrease in left ventricular developed pressure in Langendorff isolated perfused Sprague-Dawley rat heart at 10 nM after 30 mins; type: functional; design: scale not given: the % may be the effect or the level left; outline: as §1
# [27] = Volume of distribution at steady state in overnight fasted Beagle dog at 1 mg/kg, iv; type: ADME, organism-based, Canis lupus familiaris; design: dose 1 mg/kg, route intravenous; details: in vivo, read-out: Vdss
# [28] = Oral bioavailability in overnight fasted Beagle dog at 5 mg/kg; type: ADME, organism-based, Canis lupus familiaris; details: in vivo
# [29] = system: Salmonella typhimurium; test: Genotoxicity in Salmonella typhimurium TA1537 up to 5000 ug/plate by Ames test in the absence of S9 fraction; type: toxicity, organism-based; details: salmonella enterica subsp. enterica serovar typhimurium
# [30] = Metabolic stability in human liver microsomes at 1 uM up to 60 mins by LC/MS/MS analysis relative to hepatic blood flow; type: ADME, Microsome; details: read-out: Stability
# [31] = biological target: Cytochrome P450 2C9 (Homo sapiens, UniProt P11712); test: Inhibition of CYP2C9 in human liver microsomes using 7-methoxy-4-(trifluoromethyl)-coumarin as substrate after 45 mins by LC/MS/MS analysis; type: ADME, Microsome
# [32] = system: Salmonella typhimurium; test: Genotoxicity in Salmonella typhimurium TA100 up to 5000 ug/plate by Ames test in the absence of S9 fraction; type: toxicity, organism-based; details: salmonella enterica subsp. enterica serovar typhimurium
# [33] = Metabolic stability in rat liver microsomes at 1 uM up to 60 mins by LC/MS/MS analysis relative to hepatic blood flow; type: ADME, Microsome; details: read-out: Stability
# [34] = Mean resident time in overnight fasted Beagle dog at 1 mg/kg, iv; type: ADME, organism-based, Canis lupus familiaris; design: dose 1 mg/kg, route intravenous; details: in vivo
# [35] = system: Salmonella typhimurium; test: Genotoxicity in Salmonella typhimurium TA1535 up to 5000 ug/plate by Ames test in the presence of S9 fraction; type: toxicity, organism-based; details: salmonella enterica subsp. enterica serovar typhimurium
# Chain of Cytochrome P450 2C19 (P33261 whole entry): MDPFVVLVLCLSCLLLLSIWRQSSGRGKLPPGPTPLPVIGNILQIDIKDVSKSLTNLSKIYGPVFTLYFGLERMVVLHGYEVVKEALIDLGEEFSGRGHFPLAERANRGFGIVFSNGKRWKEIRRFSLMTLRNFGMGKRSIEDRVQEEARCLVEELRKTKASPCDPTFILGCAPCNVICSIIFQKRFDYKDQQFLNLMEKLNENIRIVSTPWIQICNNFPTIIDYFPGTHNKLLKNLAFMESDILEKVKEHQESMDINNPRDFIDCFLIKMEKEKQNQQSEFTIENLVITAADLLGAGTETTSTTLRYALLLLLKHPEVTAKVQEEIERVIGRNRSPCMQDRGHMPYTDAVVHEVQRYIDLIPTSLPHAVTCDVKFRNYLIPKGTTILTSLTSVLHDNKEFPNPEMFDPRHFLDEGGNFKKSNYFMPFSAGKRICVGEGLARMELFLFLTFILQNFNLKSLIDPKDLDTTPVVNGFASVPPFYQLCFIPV
# T2 sequence (P08684 whole entry): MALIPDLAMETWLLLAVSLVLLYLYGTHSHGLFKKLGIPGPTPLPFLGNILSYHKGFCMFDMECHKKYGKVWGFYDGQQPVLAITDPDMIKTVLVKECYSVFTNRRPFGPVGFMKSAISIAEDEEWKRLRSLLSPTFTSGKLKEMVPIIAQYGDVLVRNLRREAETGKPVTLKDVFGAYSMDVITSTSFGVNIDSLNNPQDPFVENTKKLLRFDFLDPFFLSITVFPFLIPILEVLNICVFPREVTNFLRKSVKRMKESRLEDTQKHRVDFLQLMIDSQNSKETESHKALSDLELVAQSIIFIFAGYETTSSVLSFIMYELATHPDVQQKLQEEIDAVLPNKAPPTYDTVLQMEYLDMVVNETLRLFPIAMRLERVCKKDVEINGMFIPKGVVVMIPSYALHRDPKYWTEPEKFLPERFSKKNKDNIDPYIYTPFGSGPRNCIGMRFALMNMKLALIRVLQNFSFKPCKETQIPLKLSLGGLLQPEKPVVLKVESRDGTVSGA
# T1 sequence (P19634 whole entry): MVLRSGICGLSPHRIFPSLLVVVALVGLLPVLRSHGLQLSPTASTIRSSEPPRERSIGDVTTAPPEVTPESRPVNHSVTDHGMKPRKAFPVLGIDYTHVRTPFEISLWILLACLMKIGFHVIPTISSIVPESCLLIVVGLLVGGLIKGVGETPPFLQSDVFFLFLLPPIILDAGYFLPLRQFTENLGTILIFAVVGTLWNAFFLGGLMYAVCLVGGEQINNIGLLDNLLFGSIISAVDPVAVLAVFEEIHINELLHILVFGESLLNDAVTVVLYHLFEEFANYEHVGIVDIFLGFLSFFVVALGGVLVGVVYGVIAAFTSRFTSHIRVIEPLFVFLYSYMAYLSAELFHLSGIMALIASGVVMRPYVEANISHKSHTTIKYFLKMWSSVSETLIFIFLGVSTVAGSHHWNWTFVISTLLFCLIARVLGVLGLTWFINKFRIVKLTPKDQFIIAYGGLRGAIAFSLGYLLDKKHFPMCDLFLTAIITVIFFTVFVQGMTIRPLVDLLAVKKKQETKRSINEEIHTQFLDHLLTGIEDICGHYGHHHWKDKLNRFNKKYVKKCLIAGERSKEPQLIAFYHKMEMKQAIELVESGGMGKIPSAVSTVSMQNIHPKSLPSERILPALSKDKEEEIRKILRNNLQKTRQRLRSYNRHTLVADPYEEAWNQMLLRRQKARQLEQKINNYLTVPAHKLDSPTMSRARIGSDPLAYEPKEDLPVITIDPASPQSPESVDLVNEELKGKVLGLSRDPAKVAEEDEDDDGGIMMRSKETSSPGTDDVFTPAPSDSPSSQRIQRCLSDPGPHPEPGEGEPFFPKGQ
# Chain of Voltage-gated inwardly rectifying potassium channel KCNH2 (Q12809 whole entry): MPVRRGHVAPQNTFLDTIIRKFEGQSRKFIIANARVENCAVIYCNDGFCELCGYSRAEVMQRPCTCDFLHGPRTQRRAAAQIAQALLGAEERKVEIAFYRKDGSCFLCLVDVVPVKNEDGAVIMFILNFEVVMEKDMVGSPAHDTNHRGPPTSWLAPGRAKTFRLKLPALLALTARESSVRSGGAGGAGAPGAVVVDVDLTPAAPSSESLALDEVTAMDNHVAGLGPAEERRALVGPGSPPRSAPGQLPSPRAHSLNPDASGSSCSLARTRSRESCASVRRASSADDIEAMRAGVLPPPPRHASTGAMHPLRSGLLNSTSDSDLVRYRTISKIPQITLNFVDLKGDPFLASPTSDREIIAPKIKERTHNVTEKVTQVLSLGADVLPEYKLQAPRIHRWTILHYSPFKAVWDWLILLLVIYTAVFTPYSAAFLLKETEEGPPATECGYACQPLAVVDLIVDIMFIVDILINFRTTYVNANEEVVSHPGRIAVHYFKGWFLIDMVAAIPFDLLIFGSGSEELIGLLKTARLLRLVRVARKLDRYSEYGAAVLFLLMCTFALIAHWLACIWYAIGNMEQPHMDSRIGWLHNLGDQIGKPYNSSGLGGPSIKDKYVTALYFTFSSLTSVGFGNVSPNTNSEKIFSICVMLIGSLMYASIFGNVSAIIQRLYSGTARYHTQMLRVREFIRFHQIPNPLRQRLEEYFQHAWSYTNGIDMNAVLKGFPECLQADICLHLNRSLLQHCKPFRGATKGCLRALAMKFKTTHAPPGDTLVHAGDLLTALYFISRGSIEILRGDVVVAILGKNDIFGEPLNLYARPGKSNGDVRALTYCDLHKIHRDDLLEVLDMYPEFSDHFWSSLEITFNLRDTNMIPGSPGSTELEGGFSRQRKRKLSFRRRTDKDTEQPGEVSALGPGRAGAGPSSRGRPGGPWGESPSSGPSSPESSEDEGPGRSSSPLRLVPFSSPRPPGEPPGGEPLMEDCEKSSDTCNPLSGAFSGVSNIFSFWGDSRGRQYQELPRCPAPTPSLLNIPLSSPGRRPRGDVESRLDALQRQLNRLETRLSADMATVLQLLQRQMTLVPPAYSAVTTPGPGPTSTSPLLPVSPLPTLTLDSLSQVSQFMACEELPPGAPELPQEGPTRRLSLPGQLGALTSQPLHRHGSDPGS
# Chain of Cytochrome P450 2D6 (P10635 whole entry): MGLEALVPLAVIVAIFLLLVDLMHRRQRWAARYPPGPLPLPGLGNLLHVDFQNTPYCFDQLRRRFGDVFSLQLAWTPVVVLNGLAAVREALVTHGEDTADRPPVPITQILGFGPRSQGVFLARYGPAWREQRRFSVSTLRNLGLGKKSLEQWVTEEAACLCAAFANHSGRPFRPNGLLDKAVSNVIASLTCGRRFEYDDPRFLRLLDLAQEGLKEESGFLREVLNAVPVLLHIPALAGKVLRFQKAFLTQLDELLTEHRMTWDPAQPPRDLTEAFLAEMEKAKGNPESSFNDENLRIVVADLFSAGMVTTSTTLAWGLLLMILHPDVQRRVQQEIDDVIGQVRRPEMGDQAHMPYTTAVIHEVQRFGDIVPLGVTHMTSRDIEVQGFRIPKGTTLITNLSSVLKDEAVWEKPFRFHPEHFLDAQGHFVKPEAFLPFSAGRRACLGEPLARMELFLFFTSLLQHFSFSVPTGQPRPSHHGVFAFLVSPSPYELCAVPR
# Chain of Cytochrome P450 2C9 (P11712 whole entry): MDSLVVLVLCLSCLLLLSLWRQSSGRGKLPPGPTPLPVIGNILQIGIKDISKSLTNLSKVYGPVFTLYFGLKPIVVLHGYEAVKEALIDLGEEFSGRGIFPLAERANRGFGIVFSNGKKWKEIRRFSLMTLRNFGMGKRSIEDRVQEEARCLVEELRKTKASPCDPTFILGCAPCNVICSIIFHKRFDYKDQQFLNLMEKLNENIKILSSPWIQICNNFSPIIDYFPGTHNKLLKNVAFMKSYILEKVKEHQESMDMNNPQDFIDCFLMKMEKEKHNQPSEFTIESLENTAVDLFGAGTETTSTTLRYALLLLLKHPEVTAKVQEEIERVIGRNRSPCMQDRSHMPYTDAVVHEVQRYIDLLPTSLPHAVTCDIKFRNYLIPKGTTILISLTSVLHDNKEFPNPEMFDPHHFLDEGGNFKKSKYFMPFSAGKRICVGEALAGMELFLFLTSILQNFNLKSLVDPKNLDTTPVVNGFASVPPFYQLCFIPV
smiles,measurement,setting,value
Cc1cc(-n2cccc2)c(S(C)(=O)=O)cc1C(=O)NC(=N)N [ENIPORIDE],bioavailability,[1],65%
same,CL,[2],28%
same,MRT,[3],0.4 h
same,Vd,[4],0.5 L/kg
N=C(N)NC(=O)c1cnn(-c2cccc3ncccc23)c1C1CC1 [ZONIPORIDE],bioavailability,[1],5%
same,CL,[2],105%
same,MRT,[3],0.6 h
same,Vd,[4],2.8 L/kg
CCC(=O)N1CCC(c2cc(C)c(C(=O)NC(=N)N)cc2S(C)(=O)=O)CC1,IC50,[5],0.015 µM
same,bioavailability,[1],1%
same,CL,[2],54%
same,MRT,[3],0.3 h
same,Vd,[4],0.95 L/kg
same,Ratio,[6],14
CC(=O)N1CCC(c2cc(C)c(C(=O)NC(=N)N)cc2S(C)(=O)=O)CC1,IC50,[5],0.015 µM
same,bioavailability,[1],4%
same,CL,[2],47%
same,MRT,[3],0.36 h
same,Vd,[4],1 L/kg
N=C(N)NC(=O)c1ccc(N2CCC(NC(=O)c3ccc[nH]3)CC2)c(C(F)(F)F)c1,IC50,[5],0.041 µM
same,inhibition,[7],Active
N=C(N)NC(=O)c1ccc(N2CCN(C(=O)c3ccc[nH]3)CC2)c(C(F)(F)F)c1 [SABIPORIDE],IC50,[5],0.028 µM
same,bioavailability,[1],42%
same,CL,[2],24%
same,IC50,[8],9 µM
same,IC50,[9],7 µM
same,MRT,[3],1.3 h
same,Vd,[4],1.3 L/kg
CC(=O)N1CCC(c2ccc(C(=O)NC(=N)N)cc2C(F)(F)F)CC1 [BI 9627],Activity,[10],Non-toxic
same,IC50,[11],> 30 µM
same,Activity,[12],Not Active
same,Activity,[13],Non-toxic
same,inhibition,[14],inactive
same,Papp,[15],≥ 2 ×10⁻⁶ cm/s
same,Activity,[16],100%
same,Activity,[17],Non-toxic
same,CL,[18],13%
same,IC50,[5],0.006 µM
same,bioavailability,[1],73%
same,CL,[2],5.7%
same,IC50,[19],> 30 µM
same,Activity,[20],Non-toxic
same,Activity,[21],Non-toxic
same,Activity,[22],Non-toxic
same,Activity,[23],Non-toxic
same,IC50,[8],> 30 µM
same,Activity,[24],Non-toxic
same,IC50,[9],> 30 µM
same,MRT,[3],3.2 h
same,Activity,[25],Non-toxic
same,Activity,[26],36%
same,Vd,[4],0.76 L/kg
same,Vd,[27],1.4 L/kg
same,bioavailability,[28],33%
same,Activity,[29],Non-toxic
same,"hepatic extraction ratio at 1 h, 1 µM",[30],< 0.11
same,IC50,[31],> 30 µM
same,Activity,[32],Non-toxic
same,"hepatic extraction ratio at 1 h, 1 µM",[33],0.11
same,MRT,[34],6.2 h
same,Activity,[35],Non-toxic
N#Cc1cccc(C(=O)N2CCC(c3ccc(C(=O)NC(=N)N)cc3C(F)(F)F)CC2)c1,IC50,[11],> 30 µM
same,Papp,[15],≥ 2 ×10⁻⁶ cm/s
same,CL,[18],18%
same,IC50,[5],0.035 µM
same,bioavailability,[1],72%
same,CL,[2],16%
same,IC50,[19],> 30 µM
same,IC50,[8],7 µM
same,IC50,[9],22 µM
same,MRT,[3],3.3 h
same,Vd,[4],4.9 L/kg
same,bioavailability,[28],36%
same,"hepatic extraction ratio at 1 h, 1 µM",[30],< 0.11
same,IC50,[31],19 µM
same,"hepatic extraction ratio at 1 h, 1 µM",[33],< 0.056
same,MRT,[34],17 h
